GRIN3A LBD mod – binders of NR3A ligand-binding domain, primary screen, biophysical, differential scanning fluorimetry, uHTS; Glutamate receptor ionotropic, NMDA 3A (GRIN3A) ligand-binding domain; NR3A LBD differential scanning fluorimetry, Tm shift; 0% = protein alone, 100% = glycine-bound protein; Tm shift relative to glycine control, % at 25 µM; hit rate 2.5% among 340,000;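 active = melting temperature shift of at least 10% of the positive control shift, at one fixed dose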
SENP1 FRET inh – human SENP1 catalytic domain inhibitors, primary screen, biochemical, FRET, uHTS; Sentrin-specific protease 1 (Homo sapiens), Q9P0U3; recombinant SENP1 catalytic domain, CyPet-SUMO1-YPet FRET cleavage; inhibition, % at 10 µM; hit rate 0.21% among 360,000; AID 624204, 2012;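 active = inhibition at least 30% at 10 µM, raw YFP signal under a set limit, fluorescence ratio 0.5 to 1.5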;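 also: 0% = enzyme with DMSO and 100% = no enzyme wells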
Target sequence (Q9P0U3 419-644 limits assumed): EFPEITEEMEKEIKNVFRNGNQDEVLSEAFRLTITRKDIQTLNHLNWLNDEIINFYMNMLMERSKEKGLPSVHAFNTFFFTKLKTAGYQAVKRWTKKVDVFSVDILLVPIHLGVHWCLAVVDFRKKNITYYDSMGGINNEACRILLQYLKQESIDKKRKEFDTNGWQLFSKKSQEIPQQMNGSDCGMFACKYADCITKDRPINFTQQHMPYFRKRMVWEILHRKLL
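material = recombinant human SENP1 catalytic domain, His6-tagged | quantity = 20 pM enzyme | reagent = 25 nM SUMO1 FRET substrate | compound dosing = 10 µM single point, 0.5% DMSO | timing = 50 min enzyme reaction, room temperature, light-protected | detection = FRET, CFP and YFP emission | control set = no-enzyme low, enzyme-DMSO high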
UCH37 inh – inhibitors of human UCH37 deubiquitinase, primary screen, biochemical, Ub-AMC cleavage, fluorescence; purified proteasome/UCH37; hit rate 0.33% among 330,000; Ubiquitin carboxyl-terminal hydrolase isozyme L5 (Homo sapiens), Q9Y5K5; AID 588478, 2011; inhibition, % (no concentration beside the values);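 active = mean inhibition over replicate wells above about 20%, limit read from the data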;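 also: 0% = compound-free wells with enzyme and 100% = wells lacking proteasome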
Target sequence (Q9Y5K5 whole entry, looked up): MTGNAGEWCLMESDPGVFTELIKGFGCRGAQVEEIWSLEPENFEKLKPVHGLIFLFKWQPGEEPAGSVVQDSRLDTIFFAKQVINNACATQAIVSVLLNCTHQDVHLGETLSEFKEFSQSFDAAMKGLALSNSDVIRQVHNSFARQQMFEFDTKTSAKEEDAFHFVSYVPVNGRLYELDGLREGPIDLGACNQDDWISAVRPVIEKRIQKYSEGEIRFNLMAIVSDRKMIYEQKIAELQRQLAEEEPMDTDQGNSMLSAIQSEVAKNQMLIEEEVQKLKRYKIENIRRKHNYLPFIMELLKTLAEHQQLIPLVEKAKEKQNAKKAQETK
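Material: Human UCH37 enzyme supplied as purified proteasome complex | Schedule: 30 min compound-proteasome preincubation then 25 min substrate reaction, room temperature | Detection: AMC fluorescence from Ub-AMC cleavage, excitation 355 nm, emission 460 nm | Benchmarks: Wells without proteasome as full block, compound-free enzyme plus substrate as uninhibited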
ATG4B inhibitor – ATG4B protease inhibitors, primary screen, biochemical, fluorescence, uHTS. Cysteine protease ATG4B (Homo sapiens), Q9Y4P1. ATG4B cleavage of LC3-PLA2, NBD-HPC fluorescence, 1 h. inhibition, % at 8.33 µM. hit rate 0.51% among 340,000; in the data active = inhibition above about 40%
NadD inh – inhibitors of S. aureus NadD, primary screen, biochemical, colorimetric, uHTS; purified NadD enzyme, colorimetric absorbance read-out; hit rate 0.78% among 360,000; Nicotinate-nucleotide adenylyltransferase NadD (Staphylococcus aureus N315); AID 602399, 2012; inhibition, % at 20 µM; in the data active = inhibition above about 26%
* = called active by the depositor; . = no result given. Only some compounds are listed: those with a hit (about 3.6% of all), similar ones and a draw of the others.

SMILES	GRIN3A LBD mod	SENP1 FRET inh	UCH37 inh	ATG4B inhibitor	NadD inh
Cn1cnc2c(NN=Cc3cccs3)ncnc21	.	.	14.6	.	.
CC(C)C[C@H]1CNC(=S)N1C[C@H]1CCCN1C[C@H](Cc1ccccc1)N1C[C@H](CC(C)C)N(CCc2ccccc2)C1=S	.	0.8	.	.	11.0
C=CCN1C(=O)[C@H]2CCC=C[C@H]2[C@@H]1c1cccc(C)c1	0.7	-0.1	23.8*	2.8	-0.8
CON=C(CS(=O)Cc1ccc(Cl)cc1)c1ccc(Cl)cc1 (stereo not drawn)	.	.	-0.7	.	.
CCn1ncc(C=NNC(=O)COc2ccccc2)c1C	.	.	-0.3	.	.
Cc1ccc2[nH]c3c(N4CCN(Cc5ccc6c(c5)OCO6)CC4)ncnc3c2c1	.	.	-29.3	.	.
COc1ccc(C=NNC(=O)c2ccccc2)cc1COc1ccc(F)cc1	.	.	2.6	.	.
O=C(CN1C(=O)/C(=C/c2cccc(Br)c2)SC1=S)Nc1cccnc1	9.5	3.9	2.8	-0.4	24.2
COc1cc2c(cc1NC(=O)c1cccc(S(=O)(=O)N(C)C)c1)oc1ccccc12	13.9*	2.0	-19.0	-15.8	-0.2
Cc1ccccc1NC(=S)NN=Cc1ccc(O)cc1O	.	.	1.5	.	.
COc1ccc(N2C(=O)/C(=C/N(C)C)NC2=S)cc1	-2.1	3.3	22.5*	-2.0	6.2
COc1ccc(C2CC(c3ccccc3)n3nnnc3N2)cc1 (stereo not drawn)	411.4*	3.1	-1.2	-8.9	-4.3
O=C(NN=Cc1cc(Br)cc(Br)c1O)c1cccc(S(=O)(=O)N2CCOCC2)c1	.	.	-1.9	.	.
COc1ccccc1-[n+]1c(C)cc(/C=C2\Sc3ccccc3N2C)cc1C	1.6	-34.6	20.4*	18.4	-7.6
COC(=O)c1ccccc1-c1ccc(C(c2c(C)[nH][nH]c2=O)c2c(C)[nH][nH]c2=O)o1	-1.1	0.8	3.5	-9.8	-1.9
COc1ccc(-c2nn(-c3ccccc3)cc2/C=C/C(=O)N(C)CC(=O)Nc2cccc(F)c2)cc1OC	10.8*	-2.2	-54.7	-11.1	6.6
c1ccc(Nc2nc(-c3cccnc3)cs2)nc1	33.8*	3.5	1.7	5.7	-3.4
CC(=NNC(=S)Nc1cc(S(=O)(=O)N2CCOCC2)ccc1Cl)c1ccccc1F	.	.	2.5	.	.
O=C1NCCCC1C(=O)NN=Cc1ccc(Cl)cc1 (stereo not drawn)	.	.	4.1	.	.
Clc1ccc2nc(CSc3nnc(-c4c[nH]c5ccccc45)o3)cn2c1	-7.1	1.7	6.0	3.7	4.4
S=c1[nH]nc(-c2n[nH]c3c2CCC3)n1N=C/C=C/c1ccccc1	.	.	6.0	.	.
Cc1ccc(C(=O)O)cc1S(=O)(=O)N1CCCC1	1.2	3.2	1.1	-12.9	-2.4
CC(C)(C)OC(=O)N1CCC(c2cc(=O)n3[nH]cc(C(=O)Nc4ccc(F)c(Cl)c4)c3n2)CC1	0.2	-0.1	-3.4	-0.7	22.4
Nc1c(NCCCN2CCOCC2)c2ccccc2oc1=O	11.1*	0.2	4.4	-6.8	-2.1
Cc1ccc(NS(=O)(=O)c2ccc(Cl)c(NC(=S)NC(=O)C3CCCCC3)c2)cc1Cl	32.9*	1.5	3.1	11.2	18.1
SMILES	GRIN3A LBD mod	SENP1 FRET inh	UCH37 inh	ATG4B inhibitor	NadD inh
Cc1ccc(-c2cc(C(=O)Nc3cc(C)ccc3C)[nH]n2)c(O)c1	-10.0	0.2	6.2	-8.9	-2.1
CCCSc1nsc(NC(=O)Nc2ccc(F)cc2F)n1	13.7*	0.6	4.4	-3.1	-2.4
Cc1cc2ncn(/N=C/c3ccc([N+](=O)[O-])o3)c2cc1C	10.4*	3.6	.	-7.7	-2.2
COc1ccc(C(C)=NNC(=O)c2ccc3c(c2)OCO3)cc1OC	.	.	5.1	.	.
Fc1ccc(-c2nc3nc4ccccc4nc3n2Cc2ccco2)cc1	21.5*	-14.5	-16.7	-2.5	0.1
Cc1nc(S(=O)(=O)N2CCN(C3c4ccccc4-c4ccccc43)CC2)cn1C	-0.7	1.9	6.6	-9.3	9.4
CC1=CC2=NC(=O)/C(=C\c3ccc(-c4cccc(Cl)c4)o3)C(=N)N2O1	22.2*	-25.7	-21.3	8.9	10.9
COc1ccccc1N1CCN(C(CNS(=O)(=O)c2ccc(C)cc2)c2cccnc2)CC1 (stereo not drawn)	15.8*	0.5	1.7	-2.9	23.9
O=[N+]([O-])c1cccc(/C=C/c2nc[nH]c2[N+](=O)[O-])c1	15.9*	3.0	5.5	3.4	-3.2
COc1ccccc1-c1nc2sc(=Cc3cccs3)c(=O)n2n1	.	.	3.2	.	.
CC1=NN(c2cccc(C(=O)O)c2)C(=O)/C1=C\C=C/c1ccccc1	11.7*	0.5	6.8	-3.2	2.3
O=C(O)c1ccc(C=NNc2ccc(S(=O)(=O)N3CCOCC3)cc2[N+](=O)[O-])cc1	.	.	16.4	.	.
O=C(Cc1nnc(NC(=O)Nc2ccccc2)s1)Nc1ccccc1	12.4*	0.7	2.3	0.8	6.4
Cc1ccc(OCC(=O)NNC(=O)c2ccc(NC(=O)C3CC3)cc2)c(C)c1	28.4*	-0.8	1.3	-8.9	-3.8
COc1cccc(C=NNC(=O)c2c(C)nc3ccc(Br)cn23)c1O	.	.	45.9*	.	.
Cc1ccc(C(C(=O)Nc2ccc3c(c2)OCO3)N(C)C(=O)/C=C\c2ccc3c(c2)OCO3)cc1 (stereo not drawn)	13.4*	2.7	3.7	36.5	10.2
Cc1ccc(Cn2c(=O)c3cccnc3n(CC(=O)Nc3cccc(C(F)(F)F)c3)c2=O)cc1	22.8*	-9.7	-24.4	-6.2	6.6
COc1ccccc1C(CC(=O)Nc1ccc(Cl)cc1)c1ccc(OC(C)C)cc1 (stereo not drawn)	12.2*	2.8	1.4	-1.9	2.0
Brc1ccccc1-n1nnc(-c2nccs2)n1	1.2	2.2	25.3*	5.9	0.5
Cc1[nH]c2ccccc2c1C=NNC(=O)CNc1ccc2c(c1)OCO2	.	.	1.0	.	.
Cc1cccc2cc(C=NNC(=O)c3ccccc3O)c(Cl)nc12	.	.	-0.1	.	.
Clc1ccccc1/C=N/NC1=Nc2cccc3cccc1c23	19.2*	-7.1	.	-2.5	15.7
OC(COCc1ccccc1)CN1CCCC1 (stereo not drawn)	10.5*	0.8	1.4	7.3	2.1
COc1ccc(NC(=O)CSc2nnnn2-c2ccc(F)cc2)cc1	13.6*	2.2	-0.4	0.8	-6.5
Cc1ccc(S(=O)(=O)N2CCN(CC(=O)NN=Cc3ccccc3OCC(=O)O)CC2)cc1	.	.	2.0	.	.
SMILES	GRIN3A LBD mod	SENP1 FRET inh	UCH37 inh	ATG4B inhibitor	NadD inh
Cc1occc1C(=O)NN=CC1=C(N2CCOCC2)/C(=C\c2ccc(Cl)cc2)CC1	.	.	-8.1	.	.
FC(F)(F)c1cnc(COc2ccc(Cl)cc2Cl)c(Cl)c1	15.4*	-1.1	6.3	-9.4	-5.7
CCOC(=O)CCn1nc(-c2ccc(Cl)cc2)cc1N	10.2*	0.8	1.6	-2.2	-2.5
CSc1cccc(NC(=O)/C=C/c2ccccc2)c1	17.3*	-0.1	3.2	3.9	-9.7
Cn1c(N)c(C(=O)CSc2nn(-c3ccc(F)cc3)c(=S)s2)c(=O)n(C)c1=O	31.3*	-7.1	1.5	2.0	0.7
O=C(Nc1ccc(NS(=O)(=O)c2ccccc2)cc1)c1ccccc1Cl	35.0*	2.2	3.5	-3.1	-5.5
O=C(Nc1ccc(Cl)c(Cl)c1)c1ccncc1	-1.6	-0.8	-2.0	-12.0	-1.3

Screening results (PubChem BioAssay)
